The list is not random: actives were taken first. Their share in the collection is about 3%.
iPSC survival up – increases survival of single human iPS cells | hiPSC single-cell survival, ATPlite luminescence; 100% = ROCK inhibitor wells, 0% = DMSO | survival enhancement, % at 20 µM | actives 0.044% (n = 360,000) | AID 602274; in the data active = survival enhancement above about 18%;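 also: cells exposed to compounds for 16 hours before the ATP read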
MIN6 prolif – induces beta-cell replication in MIN6 cells; MIN6 cells proliferation, ATPlite luminescence, 48 h; cells starved in 0.2% serum; 100% = growth in 10% serum; proliferation, % at 10 µM; actives 0.29% (n = 330,000);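 active = compounds whose signal lies at least 3.5 SD above the mean of all wells on their plate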
MPTP block – permeability transition pore inhibition; isolated mouse mitochondria, Ca2+ swelling absorbance, 30 min; inhibition, % at 10 µM; actives 1.4% (n = 360,000);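 active = inhibition of 50% or more, scaled per plate between neutral and stimulator controls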
UBC13 inh – inhibitors of human UBC13 polyubiquitin chain formation | TR-FRET | actives 0.47% (n = 330,000) | AID 485273 | inhibition, % at 20 µM; in the data active = inhibition above about 45%, passing the limit was not always enough
Exocytosis inh – lytic granule exocytosis inhibition; AID 651702; actives 0.66% (n = 360,000); TALL-104 LAMP-1 surface exposure, flow cytometry; cells stimulated with thapsigargin and PMA; inhibition, % at 10 µM;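 active = inhibition above about 55%, limit read from the data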
Apaf-1 inh – human Apaf-1 inhibition | reconstituted apoptosome caspase-3 activity, DEVD-Rh110 fluorescence | inhibition, % at 20 µM | actives 0.71% (n = 330,000) | AID 489030; active = inhibition of at least 40% at 20 µM
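Material: reconstituted apoptosome with Apaf-1, cytochrome c, caspase-9, procaspase-3, dATP; medium: pH 7.5 Hepes buffer with CHAPS, BSA, DTT; also added: cytochrome c and DEVD-Rh110 substrate; timing: 30 min plus 50 min, RT; signal: Rh110 fluorescence intensity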
Casp3 counter – caspase-3 inhibition (UBC13 counter-screen) | inhibition, % at 20 µM | Recombinant caspase-3, Caspase-Glo 3/7 luminescence, 60 min | AID 488856 | actives 4% (n = 1,400) | shares compounds with UBC13 inh;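 active = mean inhibition across replicates above about 26%, limit read from the data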
UBC13 confirm – confirmation of human UBC13 polyubiquitin inhibitors. UBC13 polyubiquitination, TR-FRET, biochemical. inhibition, % at 10 µM. actives 68% (n = 1,400). shares compounds with UBC13 inh. AID 488859; in the data active = inhibition above about 45%
Apaf-1 inh conf – Apaf-1 inhibition, single-dose confirmed. shares compounds with Apaf-1 inh. reconstituted apoptosome, caspase-3 DEVD-Rh110 fluorescence. inhibition, % at 20 µM. actives 25% (n = 1,800);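 active = mean inhibition of at least 40% at 20 µM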
Rh110 interf inh – Rh110 signal interference in Apaf-1 inhibitor counter-screen; shares compounds with Apaf-1 inh; Rh110 fluorescence interference, quenched caspase reaction; activation (fluorescence interference), % at 20 µM; 1,800 tested, under 10 active;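 active = signal rise of 40% or more at 20 µM, treated as a fluorescence artifact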
Fluor interf inh – Apaf-1 inhibitor counter-screen fluorescence artifact. fluorescence interference counterscreen, Apaf-1 assay format. shares compounds with Apaf-1 inh. 460 tested, under 10 active. IC50, µM; call rule not given here
Numbers stand for hits; n = inactive; x = no result shown.

SMILES	iPSC survival up	MIN6 prolif	MPTP block	UBC13 inh	Exocytosis inh	Apaf-1 inh	Casp3 counter	UBC13 confirm	Apaf-1 inh conf	Rh110 interf inh	others
CN1CCN(C(c2ccc(C(F)(F)F)cc2)c2cc(Cl)c3cccnc3c2O)CC1 (configuration not stated)	x	n	x	n	x	n	x	x	x	x
CCOc1ccccc1NC(=O)CCNC(=O)N1CC(=O)Nc2ccccc21	n	x	n	x	n	x	x	x	x	x
N#Cc1nc(-c2cccc3ccccc23)oc1NCCN1CCCCC1	n	n	n	71	n	n	n	91	x	x
COc1cc(/C=C/c2cc[n+](C)cc2)ccc1OCC(=O)Nc1ccc(Cl)c(Cl)c1	n	n	n	102.6	n	73.0	n	116.5	45.5	n	Fluor interf inh=n
COc1ccccc1N1CC(C(=O)OCC(=O)Nc2c(C)cccc2C)CC1=O (configuration not stated)	n	n	n	n	n	n	x	x	x	x
CCC[C@@H](CN1CCC[C@H]1CN1C(N)=NC[C@@H]1Cc1ccccc1)N1C[C@@H](Cc2ccccc2)N(CCc2ccc(Cl)c(Cl)c2)C1=N	n	n	n	75.0	n	77.7	n	77.3	n	n
c1ccc2c(C3OCC4(CCCCC4)CO3)cccc2c1	n	x	n	x	n	x	x	x	x	x
CCCNC(=S)N1CCN(c2nc(C)nc3sc4c(c23)CCCC4)CC1	n	n	n	n	n	n	x	x	x	x
COc1cc(NC(=S)NCCCN2CCOCC2)cc(OC)c1OC	n	n	n	n	n	n	x	x	x	x
Cc1c(NC(=O)CCCCCN2C(=O)c3ccccc3C2=O)c(=O)n(-c2ccccc2)n1C	n	n	n	106	n	n	n	110	x	x
Cc1c(CCOC(=O)CC23CC4CC(CC(C4)C2)C3)sc[n+]1CC(=O)c1ccc(Br)cc1	n	n	n	47.1	n	49.3	n	68.8	n	n
CNC(=O)c1ccc(NC(=O)C2CCN(c3ncnc4sc(C)c(C)c34)CC2)cc1	n	n	n	n	n	n	x	x	x	x
CCCCCCCNC(=O)C1(CC2CC(c3ccc(Cl)cc3)=NO2)CCNCC1 (configuration not stated)	n	n	n	83.3	n	41.0	n	80.1	n	n
O=C(N/N=C/c1cccnc1)c1sc2ccccc2c1Cl	n	n	n	n	n	n	x	x	x	x
CCCC1CC(CSC(=N)N)OC1=O (configuration not stated)	n	n	n	n	n	n	x	x	x	x
COC(=O)C1=C(C)N(Cc2ccccc2)C(=NCCc2c[nH]c3ccccc23)N[C@H]1c1cccc(F)c1	n	n	n	61.9	n	60.5	n	64.3	n	n
CCC[C@@H](CN1CCC[C@H]1CN1C(N)=NC[C@@H]1Cc1ccccc1)N1C[C@@H]([C@H](C)CC)N(CCCC2CCCC2)C1=N	n	n	n	90.9	n	77.2	n	84.6	n	n
O=C1c2cccc3cccc(c23)N1Cc1ccc(F)cc1	n	n	n	83.0	n	n	n	95.9	x	x
CCCCN1C(=N)N([C@@H](C)CN2CCC[C@H]2CN2C(N)=NC[C@@H]2Cc2ccccc2)C[C@H]1[C@H](C)CC	n	n	n	n	n	n	x	x	x	x
COc1ccc(CC(=O)N(C)CC(=O)Nc2ccccc2Cl)cc1S(=O)(=O)N1CCOCC1	n	n	n	51.9	n	59.5	n	n	n	n
COc1ccc(NC(=O)C2CC2)cc1OC1CCCC1	n	n	n	n	n	n	x	x	x	x
COc1ccc(CN(C)C(=O)Cc2ccc(OC)c(S(=O)(=O)N3CCOCC3)c2)cc1OC	n	n	n	101.2	n	59.8	n	109.0	n	n
CCCCCCCNC(=O)C1(CC2CC(c3cccc(Br)c3)=NO2)CCNCC1 (configuration not stated)	n	n	n	95.7	n	46.2	n	98.8	n	n
CCCC(=O)OC(C(=O)Nc1cc(C(F)(F)F)ccc1Cl)c1ccccc1 (configuration not stated)	n	n	n	n	n	n	x	x	x	x
Nc1nc2sc3c(c2c(=O)s1)CCCC3	n	n	n	n	n	n	x	x	x	x
SMILES	iPSC survival up	MIN6 prolif	MPTP block	UBC13 inh	Exocytosis inh	Apaf-1 inh	Casp3 counter	UBC13 confirm	Apaf-1 inh conf	Rh110 interf inh	others
CC(=O)Nc1ccc(NC(=O)CSc2ncc(C(=O)Nc3ccc(Cl)cc3)c(=O)n2C)cc1	n	n	n	55.3	n	n	97.1	n	x	x
CCOC(=O)c1cc(-c2ccccc2)nc2ccc(C)cc12	n	n	n	54	n	n	n	n	x	x
CC(C)[C@H](CN1CCC[C@H]1CN1C(N)=NC[C@@H]1Cc1ccccc1)N1C[C@@H](Cc2ccccc2)N(CCc2ccc(Cl)c(Cl)c2)C1=N	n	n	n	74.8	n	82.3	n	75.8	n	n
CCOC(=O)[C@]12CCCC=C1N(Cc1cccc3ccccc13)C(=O)[C@H](CC(=O)NCc1ccc(OC)c(OC)c1)C2	n	x	n	x	n	x	x	x	x	x
O=P(Nc1ccccc1)(Nc1ccccc1)c1ccccc1	n	x	n	x	n	x	x	x	x	x
COC(=O)CSc1nc(N)c(C#N)c(-c2ccco2)c1C#N	n	n	n	n	n	n	x	x	x	x
C#CCOCCOCCOCCNc1nc(N2CCN(C(=O)CCCCCCCCCCNC(=O)[C@@H](CCSC)n3cc(CCO)nn3)CC2)nc(N2CCN(C(=O)CCCCCCCCCCNC(=O)[C@@H]([C@H](C)O)n3cc(C)nn3)CC2)n1	n	n	n	n	n	n	x	x	x	x
Cc1noc(C)c1S(=O)(=O)N(C)C[C@H]1OCCCC[C@H](C)Oc2ccc(NC(=O)CCCN(C)C)cc2C(=O)N([C@H](C)CO)C[C@@H]1C	n	x	n	x	n	x	x	x	x	x

Screening data deposited in PubChem BioAssay by several laboratories.
